The text below walks through data of ChEMBL document CHEMBL3112475, “Synthesis of novel ring-A fused hybrids of oleanolic acid with capabilities to arrest cell cycle and induce apoptosis in breast cancer cells” (Eur J Med Chem, 2014).

In experiment [1] the test system is HT-29. Nature of the experiment: Cytotoxicity against human HT-29 cells after 48 hrs by MTT assay. The settings on record: HT-29, 48 h. Format: functional, cell-based. The gist of the method:
(§1)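 1 × 10⁴ cells, counted by trypan blue exclusion, were incubated in 96-well plates with a concentration series for 48 h at 37 °C in DMEM with 10% FBS. MTT reagent (5 mg/ml) was added and absorbance read at 570 nm. IC50 was taken from a plot of % viability versus control against concentration. Compounds were first screened at 100 µM, and only those giving ≥50% cytotoxicity went to dose-response.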

The test system of experiment [2] is PC-3. Put plainly: Cytotoxicity against human PC3 cells after 48 hrs by MTT assay. The class given is functional, cell-based. The settings on record: PC-3, 48 h. The gist of the method: as §1
In general terms: Tetrazolium assays rely on reduction of a dye to a coloured formazan, in cell work by metabolically active cells.

Experiment [3] concerns MCF7. Put plainly: Cytotoxicity against human MCF7 cells after 48 hrs by MTT assay. The class given is functional, cell-based. The following applies: MCF7, 48 h. The gist of the method:
as §1

In experiment [4] the test system is MDA-MB-231. Put plainly: Cytotoxicity against human MDA-MB-231 cells after 48 hrs by MTT assay. The class given is functional, cell-based. The following applies: MDA-MB-231, 48 h. The essentials:
as §1

A short description of experiment [5]: Cytotoxicity against human ME180 cells after 48 hrs by MTT assay. The class given is functional, cell-based. The following applies: ME-180, 48 h. The essentials:
as §1

Experiment [6] has as its system MDA-MB-453. Put plainly: Cytotoxicity against human MDA-MB-453 cells after 48 hrs by MTT assay. Format: functional, cell-based. The settings on record: MDA-MB-453, 48 h. The gist of the method: as §1
In experiment [7] the test system is HeLa. Put plainly: Cytotoxicity against human HeLa cells after 48 hrs by MTT assay. The class given is functional, cell-based. The gist of the method:
as §1

Experiment [8] concerns MCF7. Nature of the experiment: Cell cycle arrest in human MCF7 cells assessed as accumulation at G2/M phase at 5 uM after 48 hrs by propidium iodide staining (reference value: 14.9%). The class given is functional.
The test system of experiment [9] is MCF7. Nature of the experiment: Induction of morphological change in human MCF7 cells assessed as membrane blebbing at 10 uM after 48 hrs by acridine orange and ethidium bromide staining based fluorescence microscopic analysis. The class given is functional, cell-based. The gist of the method:
(§2)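 MCF-7 cells were plated at 1 × 10⁶ cells/ml and treated with compound for 48 h. After acridine orange/ethidium bromide dual staining, cells were viewed 30 min later by fluorescence microscopy through a blue filter. Green homogeneous nuclei were scored as intact, condensed or fragmented chromatin as apoptotic, and orange-red nuclei as late apoptotic/necrotic. At least 200 cells were counted in random fields, and each test was done three times.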

For experiment [10], the system named is MCF7. Nature of the experiment: Induction of morphological change in human MCF7 cells assessed as chromatin condensation with destructive fragmentation of nucleus at 10 uM after 48 hrs by acridine orange and ethidium bromide staining based fluorescence microscopic analysis. The class given is functional, cell-based. The gist of the method: as §2
The test system of experiment [11] is MCF7. Put plainly: Cell cycle arrest in human MCF7 cells assessed as accumulation at G2/M phase at 10 uM after 48 hrs by propidium iodide staining (reference value: 14.9%). Format: functional.
In experiment [12] the test system is MCF7. Put plainly: Cell cycle arrest in human MCF7 cells assessed as accumulation at S phase at 10 uM after 48 hrs by propidium iodide staining (reference value: 10.2%). Format: functional.
In experiment [13] the test system is MCF7. Nature of the experiment: Ratio of etoposide IC50 to compound IC50 for human MCF7 cells. Format: functional.
Experiment [14] relates to MCF7. Put plainly: Cell cycle arrest in human MCF7 cells assessed as accumulation at S phase at 5 uM after 48 hrs by propidium iodide staining (reference value: 10.2%). The class given is functional.
Experiment [15] deals with MCF7. Nature of the experiment: Cell cycle arrest in human MCF7 cells assessed as accumulation at G0/G1 phase at 5 uM after 48 hrs by propidium iodide staining (reference value: 69.2%). The class given is functional.
The subject of experiment [16] is MCF7. Put plainly: Cell cycle arrest in human MCF7 cells assessed as accumulation at G0/G1 phase at 10 uM after 48 hrs by propidium iodide staining (reference value: 69.2%). The class given is functional.
For experiment [17], the system named is MCF7. Nature of the experiment: Induction of morphological change in human MCF7 cells assessed as cell shrinkage at 10 uM after 48 hrs by acridine orange and ethidium bromide staining based fluorescence microscopic analysis. Format: functional. The essentials:
as §2

Experiment [18] deals with MCF7. Put plainly: Induction of apoptosis in human MCF7 cells assessed as increase of early apoptotic cells at 5 uM after 48 hrs by acridine orange and ethidium bromide staining based fluorescence microscopic analysis. Format: functional, cell-based. The gist of the method: as §2
Experiment [19] deals with MCF7. Put plainly: Induction of apoptosis in human MCF7 cells assessed as increase of late apoptotic/necrotic cells at 10 uM after 48 hrs by acridine orange and ethidium bromide staining based fluorescence microscopic analysis. Format: functional, cell-based. The gist of the method:
as §2

Active and inactive are the calls of the source. The rule behind the calls is not given here.

For the compound `COC(=O)[C@]12CCC(C)(C)C[C@H]1C1=CC[C@@H]3[C@@]4(C)C/C(=C\c5ccccc5)C(=O)C(C)(C)[C@@H]4CC[C@@]3(C)[C@]1(C)CC2`, the IC50 (in general, the concentration that inhibits the measured activity by half) in experiment [1] was above 100 µM; in experiment [2], above 100 µM; in experiment [3] it was 71.7 µM; in experiment [4], above 100 µM; in experiment [5], above 100 µM; in [6], above 100 µM. This compound displayed an IC50 in experiment [7] above 100 µM.
Turning to `COC(=O)[C@]12CCC(C)(C)C[C@H]1C1=CC[C@@H]3[C@@]4(C)Cc5c(-c6ccccc6)nc(=O)[nH]c5C(C)(C)[C@@H]4CC[C@@]3(C)[C@]1(C)CC2`, the IC50 in experiment [1] was above 100 µM; in experiment [2], 87.4 µM; in experiment [3] it was 78.9 µM; in [4], above 100 µM; in experiment [5] it was above 100 µM; in experiment [6] it was 96.7 µM. The same compound registered an IC50 in experiment [7] above 100 µM.
With `COC(=O)[C@]12CCC(C)(C)C[C@H]1C1=CC[C@@H]3[C@@]4(C)Cc5c(-c6ccccc6)nc(N)nc5C(C)(C)[C@@H]4CC[C@@]3(C)[C@]1(C)CC2`, the Activity in experiment [8] was 17.8%; in experiment [11], 14.2%; in experiment [12] it was 19.8%; in experiment [14], 13%; in experiment [15], 62.4%; in experiment [16], 59.4%. Besides, the IC50 in experiment [1] was 30.7 µM; in experiment [2], 75.3 µM; in experiment [3], 10.6 µM; in [4], 16.3 µM; in [5] it was 16.7 µM; in experiment [6] it was 12.6 µM. Moreover, in [7], half-maximal inhibition (IC50) was put at 45.1 µM. The outcome in [9], in experiment [10], in [17], in [18] and in experiment [19] was Active. For the same compound, the “Ratio IC50” value in experiment [13] is on record as 2.
With `COC(=O)[C@]12CCC(C)(C)C[C@H]1C1=CC[C@@H]3[C@@]4(C)CCC(=O)C(C)(C)[C@@H]4CC[C@@]3(C)[C@]1(C)CC2`, the IC50 is above 100 µM in [1]; above 100 µM in experiment [2]; 78.7 µM in experiment [3]; above 100 µM in [4]; above 100 µM in [5]; above 100 µM in experiment [6]. This compound also returned an IC50 in experiment [7] above 100 µM.
Turning to `COC(=O)[C@]12CCC(C)(C)C[C@H]1C1=CC[C@@H]3[C@@]4(C)Cc5c(noc5-c5ccccc5)C(C)(C)[C@@H]4CC[C@@]3(C)[C@]1(C)CC2`, the IC50 in experiment [1] is above 100 µM; in experiment [2], above 100 µM; in experiment [3] it was 88.2 µM; in [4], above 100 µM; in experiment [5], above 100 µM; in experiment [6], above 100 µM. In experiment [7], this compound came in with an IC50 above 100 µM.
Take `COC(=O)[C@]12CCC(C)(C)C[C@H]1C1=CC[C@@H]3[C@@]4(C)Cc5c(-c6ccccc6)nc(=S)[nH]c5C(C)(C)[C@@H]4CC[C@@]3(C)[C@]1(C)CC2`: the IC50 in experiment [1] was 69 µM; in experiment [2] it was above 100 µM; in [3] it was 30.9 µM; in experiment [4] it was 75.5 µM; in experiment [5], above 100 µM; in experiment [6], 40.6 µM. The compound also came in with an IC50 in experiment [7] of 75.4 µM.
For `COc1cccc2c1C(=O)c1c(O)c3c(c(O)c1C2=O)C[C@@](O)(C(=O)CO)C[C@@H]3O[C@H]1C[C@H](N)[C@H](O)[C@H](C)O1` [DOXORUBICIN], the IC50 came to 0.19 µM in experiment [2], 0.39 µM in experiment [5], 1.99 µM in [6] and 0.36 µM in experiment [7].
As to `CC1(C)CC[C@]2(C(=O)O)CC[C@]3(C)C(=CC[C@@H]4[C@@]5(C)CC[C@H](O)C(C)(C)[C@@H]5CC[C@]43C)[C@@H]2C1` [OLEANOLIC_ACID], the IC50 in experiment [1], in experiment [2], in experiment [3], in experiment [4], in experiment [5] and in [6] was above 100 µM in each case. Besides, the IC50 in [7] was above 100 µM.
On to `COC(=O)[C@]12CCC(C)(C)C[C@H]1C1=CC[C@@H]3[C@@]4(C)C[C@@H]5C(=NN[C@H]5c5ccccc5)C(C)(C)[C@@H]4CC[C@@]3(C)[C@]1(C)CC2`, for which the IC50 in experiment [1] is above 100 µM; in experiment [2] it was above 100 µM; in experiment [3] it was 96.6 µM; in experiment [4], above 100 µM; in experiment [5], above 100 µM; in experiment [6], above 100 µM. Moreover, the IC50 in [7] was above 100 µM.
As for `COC(=O)[C@]12CCC(C)(C)C[C@H]1C1=CC[C@@H]3[C@@]4(C)Cc5c(nn(-c6ccccc6)c5-c5ccccc5)C(C)(C)[C@@H]4CC[C@@]3(C)[C@]1(C)CC2`, the IC50 in experiment [1], in experiment [2], in [3], in experiment [4], in experiment [5] and in [6] was above 100 µM each time. The compound further came in with an IC50 in experiment [7] above 100 µM.
As for `COc1cc([C@@H]2c3cc4c(cc3[C@@H](O[C@@H]3O[C@@H]5CO[C@@H](C)O[C@H]5[C@H](O)[C@H]3O)[C@H]3COC(=O)[C@H]23)OCO4)cc(OC)c1O` [ETOPOSIDE], the IC50 amounted to 21.4 µM in experiment [1]; 14.4 µM in experiment [2]; 23.9 µM in experiment [3]; 24.2 µM in experiment [4]; 8.9 µM in experiment [5]; 4.71 µM in experiment [7].
